ChEMBL document CHEMBL4689842, “EUbOPEN Chemogenomics Library wave 1” (2021)

System: HEK-293T
Test: Multiplex assay against HEK293T;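 for Population Tubulin-Different-Phenotype (%): share of the cells with healthy nuclei that show this phenotype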
Type: toxicity, cell-based
Conditions: human
Summary of the method: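 Cells were classed with CellPathfinder machine-learning gating, first as Hoechst high-intensity objects or normal cells, then (normal cells) as healthy, pyknosed or fragmented nuclei, and finally (pyknosed cells) as mitotic or apoptotic. Staining of live cells at seeding used Hoechst33342, BioTracker Green Microtubule Cytoskeleton Dye, MitoTracker Red and Annexin V Alexa Fluor 680, with imaging on a CQ1 microscope at 37°C and 5% CO2 after compound addition. Tubulin, mitochondrial-mass and membrane-permeability phenotypes are per cents of healthy-nucleus cells.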

[1] = 12 h, 1 µM, compound concentration 1 uM, replicate 1
[2] = 12 h, 1 µM, compound concentration 1 uM, replicate 2
[3] = 12 h, 10 µM, compound concentration 10 uM, replicate 1
[4] = 12 h, 10 µM, compound concentration 10 uM, replicate 2
[5] = 24 h, 1 µM, compound concentration 1 uM, replicate 1
[6] = 24 h, 1 µM, compound concentration 1 uM, replicate 2
[7] = 24 h, 10 µM, compound concentration 10 uM, replicate 1
[8] = 24 h, 10 µM, compound concentration 10 uM, replicate 2

In the case of CCOc1ccn(-c2ccc(F)cc2)c(=O)c1C(=O)Nc1ccc(Oc2ccnc(N)c2Cl)c(F)c1 [BMS-777607], the “Population Apoptotic (%)” value [1] is reported as 25%, the “Population Fragmented Nuclei (%)” value [1] is reported as 14% and the “Population Healthy Nuclei (%)” value [1] is reported as 67%. For the same compound, the “Population Hoechst High Intensity Objects (%)” value [1] was 10%, the “Population Membrane Permeable-Phenotype (%)” value [1] was 6% and the “Population Mitochondria Different-Phenotype (%)” value [1] was 10%. The “Population Mitotic Cells (%)” value [1] was 75%, the “Population Normal (%)” value [1] was 89% and the “Population Pyknosed Nuclei (%)” value [1] was 17%. The “Population Tubulin-Different-Phenotype (%)” value [1] was 22%, the “Total Cell Count” value [1] was 624 and the “Population Apoptotic (%)” value [2] was 5%. The “Population Fragmented Nuclei (%)” value [2] was 5%, the “Population Healthy Nuclei (%)” value [2] was 89% and the “Population Hoechst High Intensity Objects (%)” value [2] was 2%. For the same compound, the “Population Mitochondria Different-Phenotype (%)” value [2] was 16%, the “Population Mitotic Cells (%)” value [2] was 95% and the “Population Normal (%)” value [2] was 97%. For the same compound, the “Population Pyknosed Nuclei (%)” value [2] was 5%, the “Population Tubulin-Different-Phenotype (%)” value [2] was 48% and the “Total Cell Count” value [2] was 1393. The “Population Apoptotic (%)” value [3] was 23%, the “Population Fragmented Nuclei (%)” value [3] was 25% and the “Population Healthy Nuclei (%)” value [3] was 50%. The “Population Hoechst High Intensity Objects (%)” value [3] was 15%, the “Population Membrane Permeable-Phenotype (%)” value [3] was 4% and the “Population Mitochondria Different-Phenotype (%)” value [3] was 3%. For the same compound, the “Population Mitotic Cells (%)” value [3] was 76%, the “Population Normal (%)” value [3] was 84% and the “Population Pyknosed Nuclei (%)” value [3] was 25%. The “Population Tubulin-Different-Phenotype (%)” value [3] was 3%, the “Total Cell Count” value [3] was 432 and the “Population Apoptotic (%)” value [4] was 15%. The “Population Fragmented Nuclei (%)” value [4] was 9%, the “Population Healthy Nuclei (%)” value [4] was 86% and the “Population Hoechst High Intensity Objects (%)” value [4] was 2%. For the same compound, the “Population Membrane Permeable-Phenotype (%)” value [4] was 2%, the “Population Mitochondria Different-Phenotype (%)” value [4] was 7% and the “Population Mitotic Cells (%)” value [4] was 84%. The “Population Normal (%)” value [4] was 97%, the “Population Pyknosed Nuclei (%)” value [4] was 4% and the “Population Tubulin-Different-Phenotype (%)” value [4] was 5%. The “Total Cell Count” value [4] was 1444, the “Population Apoptotic (%)” value [5] was 17% and the “Population Fragmented Nuclei (%)” value [5] was 11%. For the same compound, the “Population Healthy Nuclei (%)” value [5] was 76%, the “Population Hoechst High Intensity Objects (%)” value [5] was 10% and the “Population Membrane Permeable-Phenotype (%)” value [5] was 10%. The “Population Mitochondria Different-Phenotype (%)” value [5] was 12%, the “Population Mitotic Cells (%)” value [5] was 82% and the “Population Normal (%)” value [5] was 89%. For the same compound, the “Population Pyknosed Nuclei (%)” value [5] was 12%, the “Population Tubulin-Different-Phenotype (%)” value [5] was 40% and the “Total Cell Count” value [5] was 625. The “Population Apoptotic (%)” value [6] was 9%, the “Population Fragmented Nuclei (%)” value [6] was 10% and the “Population Healthy Nuclei (%)” value [6] was 84%. For the same compound, the “Population Hoechst High Intensity Objects (%)” value [6] was 6%, the “Population Membrane Permeable-Phenotype (%)” value [6] was 12% and the “Population Mitochondria Different-Phenotype (%)” value [6] was 4%. For the same compound, the “Population Mitotic Cells (%)” value [6] was 90%, the “Population Normal (%)” value [6] was 93% and the “Population Pyknosed Nuclei (%)” value [6] was 4%. For the same compound, the “Population Tubulin-Different-Phenotype (%)” value [6] was 70%, the “Total Cell Count” value [6] was 1553 and the “Population Apoptotic (%)” value [7] was 25%. The “Population Fragmented Nuclei (%)” value [7] was 18%, the “Population Healthy Nuclei (%)” value [7] was 69% and the “Population Hoechst High Intensity Objects (%)” value [7] was 13%. For the same compound, the “Population Membrane Permeable-Phenotype (%)” value [7] was 6%, the “Population Mitochondria Different-Phenotype (%)” value [7] was 3% and the “Population Mitotic Cells (%)” value [7] was 74%. For the same compound, the “Population Normal (%)” value [7] was 86%, the “Population Pyknosed Nuclei (%)” value [7] was 12% and the “Population Tubulin-Different-Phenotype (%)” value [7] was 5%. The “Total Cell Count” value [7] was 433, the “Population Apoptotic (%)” value [8] was 8% and the “Population Fragmented Nuclei (%)” value [8] was 27%. The “Population Hoechst High Intensity Objects (%)” value [8] was 2%, the “Population Membrane Permeable-Phenotype (%)” value [8] was 5% and the “Population Mitochondria Different-Phenotype (%)” value [8] was 1%. For the same compound, the “Population Mitotic Cells (%)” value [8] was 91%, the “Population Normal (%)” value [8] was 97% and the “Population Pyknosed Nuclei (%)” value [8] was 2%. The “Total Cell Count” value [8] was 2353.
